Source: PubChem
Tn6 DDE FP = disrupts Tn6 cyclic peptide binding to fibrin D-Dimer-E complex; P02675; Fibrin DD(E) TRITC-Tn6 fluorescence polarization displacement; inhibition, % at 8.3 µM; 370,000 compounds, 0.21% hits;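 active = inhibition above a per-campaign cutoff: mean of compounds within control limits plus 3 SD, cut at about 15% in these data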
PLC-beta3 inh = PLC-beta3 (human) inhibition, primary screen; Q01970; Purified PLC-beta3, fluorogenic substrate, fluorescence; inhibition, % at 12.2 µM; 370,000 compounds, 0.18% hits; in the data active = inhibition above about 11%
ADAM10 inh = inhibitors of human ADAM10; 370,000 compounds, 0.62% hits; recombinant ADAM10, EDANS/DABCYL FRET peptide cleavage, 3 h; inhibition, % at 7 µM; O14672;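 active = inhibition above a per-campaign cutoff equal to the mean of compounds falling between control-based bounds plus 3 SD, cut at about 20% in these data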
PLC-gamma1 inh = blocks human PLC-gamma1 enzyme activity; P19174; purified PLC-gamma1, fluorogenic substrate, fluorescence; inhibition, % at 12.2 µM; 370,000 compounds, 0.84% hits; AID 720700; in the data active = inhibition above about 9.5%
Target sequence (P19174 whole entry, looked up): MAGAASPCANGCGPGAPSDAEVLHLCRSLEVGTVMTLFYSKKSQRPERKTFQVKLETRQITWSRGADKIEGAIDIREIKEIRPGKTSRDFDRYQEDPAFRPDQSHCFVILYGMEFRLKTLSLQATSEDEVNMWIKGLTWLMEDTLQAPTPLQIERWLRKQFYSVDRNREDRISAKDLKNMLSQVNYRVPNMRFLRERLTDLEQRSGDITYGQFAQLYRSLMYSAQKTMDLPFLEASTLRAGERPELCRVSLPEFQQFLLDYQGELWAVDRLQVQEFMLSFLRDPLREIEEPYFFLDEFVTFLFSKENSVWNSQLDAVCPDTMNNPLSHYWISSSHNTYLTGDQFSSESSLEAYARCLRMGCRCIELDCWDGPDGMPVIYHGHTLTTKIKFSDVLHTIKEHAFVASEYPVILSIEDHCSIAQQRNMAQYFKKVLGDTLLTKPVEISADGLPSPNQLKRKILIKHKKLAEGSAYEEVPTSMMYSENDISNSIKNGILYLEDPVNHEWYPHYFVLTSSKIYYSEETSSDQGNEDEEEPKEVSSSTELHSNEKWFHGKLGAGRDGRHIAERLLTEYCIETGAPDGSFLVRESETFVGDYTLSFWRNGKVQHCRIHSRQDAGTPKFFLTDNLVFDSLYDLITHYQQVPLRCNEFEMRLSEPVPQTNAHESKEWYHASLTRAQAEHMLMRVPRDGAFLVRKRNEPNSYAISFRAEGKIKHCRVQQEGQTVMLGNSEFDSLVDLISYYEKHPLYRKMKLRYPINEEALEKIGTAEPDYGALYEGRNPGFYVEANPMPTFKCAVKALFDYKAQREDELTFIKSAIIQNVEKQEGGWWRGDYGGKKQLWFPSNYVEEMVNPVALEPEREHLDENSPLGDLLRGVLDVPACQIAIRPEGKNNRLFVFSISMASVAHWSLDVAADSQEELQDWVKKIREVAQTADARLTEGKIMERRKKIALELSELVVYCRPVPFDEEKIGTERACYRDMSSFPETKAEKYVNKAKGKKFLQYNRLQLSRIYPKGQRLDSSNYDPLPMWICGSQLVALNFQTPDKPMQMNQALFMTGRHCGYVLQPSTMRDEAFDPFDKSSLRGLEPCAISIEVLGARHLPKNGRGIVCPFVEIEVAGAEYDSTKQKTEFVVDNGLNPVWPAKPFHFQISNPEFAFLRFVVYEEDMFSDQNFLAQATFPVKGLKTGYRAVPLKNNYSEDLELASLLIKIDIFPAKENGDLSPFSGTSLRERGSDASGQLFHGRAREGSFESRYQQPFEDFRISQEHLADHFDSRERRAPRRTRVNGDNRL
DDE Tn7 FP inh = disrupts Tn7 cyclic peptide binding to fibrin D-Dimer-E complex; P02675; FP displacement of FITC-Tn7 peptide from fibrin DD(E); 0% = median of compound wells per plate; inhibition, % at 8.3 µM; 370,000 compounds, 0.13% hits; AID 720508;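 active = inhibition above the mean of compounds falling within the control limits plus 3 SD of them, cut at about 14% in these data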
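Assay system: human fibrin DD(E) protein / Input: 2 µM fibrin DD(E) / Benchmarks: high control of 10 µM Aha-Tn7 peptide / Measured by: fluorescence polarization of the labelled Tn7 tracer / Medium: Tris buffer with calcium and detergent, pH 7.8 / Timing: 10 min compound pre-incubation, 3 h probe incubation at room temperature / Repeats: one replicate per compound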
ADAM17 inh = inhibits human ADAM17 | P78536 | inhibition, % at 6.95 µM | AID 720648 | recombinant ADAM17, EDANS/DABCYL FRET peptide cleavage | 370,000 compounds, 0.83% hits;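 active = inhibition above the mean of compounds lying between control limits plus 3 SD, set per campaign, cut at about 8.5% in these data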
ADAM10 confirm = human ADAM10 inhibition, confirmation | 2,100 compounds, 1% hits | shares compounds with ADAM10 inh | ADAM10 QFRET peptide cleavage, EDANS fluorescence | AID 743208 | inhibition, % at 6.95 µM;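 active = inhibition above about 20% chosen separately for each screening run, limit read from the data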
ADAM17 ctr = inhibits human ADAM17 in ADAM10 exosite counter-screen | inhibition, % at 6.95 µM | shares compounds with ADAM10 inh | AID 743214 | ADAM17 QFRET peptide cleavage, EDANS fluorescence | 2,100 compounds, 0.5% hits;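 active = mean triplicate inhibition above the solvent-only control wells' mean plus 3 SD, cut at about 12% in these data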
Large screens that a line does not name were inactive (follow-up assays come after a bar, where shown). Hits are enriched below; roughly 2.3% of the tested compounds scored in any of these assays.

O=[N+]([O-])c1cccc2[nH]c(CNc3nc(N4CCOCC4)nc4c3ncn4-c3ccsc3)nc12	none
COc1cc(OC)cc(C(=O)N[C@H](C(=O)OCC(=O)Nc2ccc(C(C)C)cc2)C(C)C)c1	ADAM10 inh 20.6 | ADAM10 confirm inactive | ADAM17 ctr inactive
Cc1[nH]n2c(=O)cc(-c3ccc([N+](=O)[O-])cc3)nc2c1-c1ccccc1	ADAM10 inh 23 | ADAM10 confirm inactive | ADAM17 ctr inactive
O=S1(=O)c2ccc(Br)cc2OC[C@@H](c2ccccc2)N1Cc1cn(Cc2ccccc2)nn1	none
Cn1c(SCC(=O)NCCN2CCCCC2)nc2cccnc21	none
COc1ccc(CN2C[C@]3(C=C4CCCCC4n4c(=O)n(-c5ccccc5)c(=O)n43)N=C2NC(=O)c2ccccc2)c(OC)c1 (some centres undefined)	ADAM10 inh 31.9 | ADAM10 confirm inactive | ADAM17 ctr inactive
C#CCN(CC=C)Cc1ccc(OC)cc1OC	none
Oc1ccc(-c2nccc(-c3ccc(Br)cc3)n2)cc1	ADAM10 inh 20 | ADAM10 confirm inactive | ADAM17 ctr inactive
Cc1n[nH]c(C)c1S(=O)(=O)NCCc1ccccc1	none
CCc1cc(-c2n[nH]c(C)c2-c2nc3ccccc3n2C)c(O)cc1O	none
CCOc1ccccc1Nc1nc(N)nc(CSc2nccc(C)n2)n1	none
CCCCCNC(=O)c1ccc2c(=O)n(CCCOCC)c(=S)[nH]c2c1	none
Cc1cc(C)n2nc(SCc3ccccc3)nc2n1	ADAM10 inh 22.0 | ADAM10 confirm inactive | ADAM17 ctr inactive
O=S(=O)(NCC(Nc1ccc(Cl)cc1)c1ccccc1)c1ccc(Cl)cc1 (centres undefined)	ADAM10 inh 22.7 | ADAM10 confirm inactive | ADAM17 ctr inactive
S=c1[nH]cc(-c2ccccc2)n1-c1ccccc1	ADAM10 inh 22.8, PLC-gamma1 inh 13.0, ADAM17 inh 10.6 | ADAM10 confirm inactive | ADAM17 ctr inactive
Cc1cccc(C)c1-n1nnnc1C1(C)CCC(=O)N1Cc1ccc(F)cc1 (centres undefined)	none
COc1ccc(NC(=S)NC23CN4CN(CN(C4)C2)C3)cc1	ADAM10 inh 82.5 | ADAM10 confirm inactive | ADAM17 ctr inactive
COC(=O)c1sc2ccccc2c1-n1cccc1C(=O)C(=O)Nc1ccc(OC)cc1	ADAM10 inh 21.9 | ADAM10 confirm inactive | ADAM17 ctr inactive
CN1C(=O)Cc2cc(S(=O)(=O)Nc3ccc(N4CCOCC4)cc3)ccc21	ADAM10 inh 28.4 | ADAM10 confirm inactive | ADAM17 ctr inactive
COc1ccc(S(=O)(=O)N2CCN(CC(=O)c3ccc(O)c(O)c3)CC2)cc1	ADAM10 inh 22 | ADAM10 confirm inactive | ADAM17 ctr inactive
COc1ccc(-c2cn[nH]c2-c2ccc(OCc3ccccc3)cc2O)cc1	ADAM10 inh 20 | ADAM10 confirm inactive | ADAM17 ctr inactive
O=C1c2ccccc2CCC12N=NCC2c1ccc(Br)cc1 (centres undefined)	none
COC(=O)[C@]12C[C@H](CC(=O)N3CCN(C(=O)c4ccco4)CC3)C(=O)N(Cc3ccccc3)C1=C[C@H](COCc1ccccc1)O[C@@H]2C	none
Oc1ccc(F)cc1-c1cc(-c2ccc3c(c2)OCCO3)n[nH]1	ADAM10 inh 23 | ADAM10 confirm inactive | ADAM17 ctr inactive
O=C(NC(=S)Nc1cccc2cc(O)ccc12)c1ccccc1Br	none
COc1ccc(CN(C2CCCCC2C)S(=O)(=O)c2ccc(S(=O)(=O)N(C)C)cc2)cc1OC (centres undefined)	ADAM10 inh 22 | ADAM10 confirm inactive | ADAM17 ctr inactive
C#CCN(C[C@@H]1[C@@H](OC(=O)NCc2ccc(OC)c(OC)c2)[C@@H](OC(=O)NCc2ccc(OC)c(OC)c2)Cn2c(=O)n(CCCCCC)c(=O)n21)S(=O)(=O)c1ccc(C)cc1	ADAM10 inh 21 | ADAM10 confirm inactive | ADAM17 ctr inactive
O=c1c2ccccc2ncn1Cc1ccccc1	none
O=C(c1ccc(=O)[nH]c1)N1CCN(S(=O)(=O)c2ccccc2)CC1	none
O=[N+]([O-])c1cccc(CP(=O)(c2ccccc2)c2ccccc2)c1	none
CCCc1ccc(Oc2cn[nH]c2-c2ccc(O)c(C)c2O)cc1	ADAM10 inh 32, ADAM17 inh 14 | ADAM10 confirm inactive | ADAM17 ctr inactive
O=C1CCC[C@H]2Cc3nc4cccc(Cl)c4cc3C[C@]23CCCN13	none
Cc1noc(NS(=O)(=O)c2ccc(NC(=O)/C=C/c3ccc(Br)cc3)cc2)c1C	ADAM10 inh 22 | ADAM10 confirm inactive | ADAM17 ctr inactive
COc1ccccc1C(=O)NC(=S)Nc1cccc2cc(O)ccc12	ADAM10 inh 24.9 | ADAM10 confirm inactive | ADAM17 ctr inactive
Nc1[nH]c(C(=O)c2ccccc2)c(-c2ccccc2[N+](=O)[O-])c1C(=O)NCCc1c[nH]c2ccccc12	ADAM10 inh 25.0, ADAM17 inh 12.2 | ADAM10 confirm inactive | ADAM17 ctr inactive
CCC(=O)c1ccc(OCC(=O)NCCC2=CCCCC2)c(OC)c1	none
O=C(C1CC1)N1N=C(c2cccc(Br)c2)CC1(O)C(F)(F)F (centres undefined)	ADAM10 inh 81.1 | ADAM10 confirm inactive | ADAM17 ctr inactive
Clc1cccc(OCCCCN2CCCCC2)c1	none
CC(=O)Nc1ccccc1-c1ccc(C)o1	none
CN1C(=O)c2cc(NC(=O)Nc3ccccc3)ccc2OC[C@H]2O[C@@H](CC(=O)NC3CCC3)CC[C@@H]21	none
CCOC(=O)CNC(=O)CSc1nnc(-c2ccc(C(C)(C)C)cc2)n1-c1ccc(Cl)cc1	none
O=C(CCc1ccccc1)N[C@H]1[C@H](OCc2ccccc2)CCC[C@@]12C(=O)N(Cc1ccccc1)c1ccc(-c3ccsc3)cc12	none
CCCCOCCCNC(=O)C[C@@H]1C(=O)N2CCCC3=C2[C@@]1(C(=O)OC)CCCC3	none
O=C(CSc1nnc(SCc2ccccc2)s1)NNC(=S)Nc1ccccc1	ADAM10 inh 23.7 | ADAM10 confirm inactive | ADAM17 ctr inactive
COc1ccc(C)c(NC(=O)[C@@H]2CCCN2S(=O)(=O)c2cccc3cccnc23)c1	none
CC(C)(C)CC(C)(C)NC(=S)Nc1ccc(S(=O)(=O)N2CCOCC2)cc1	none
C=CC[C@@H](CC(=O)N[C@@H](CO)Cc1ccccc1)C(=O)N[C@H](COC(=O)[C@@H](CC=C)Cc1ccc(F)cc1)Cc1c[nH]c2ccccc12	none
